Experimental data taken from ChEMBL document CHEMBL4368884, “Structure-activity relationship of the cinnamamide family of antibiotic potentiators for methicillin-resistant Staphylococcus aureus (MRSA)” (Medchemcomm, 2018).

Tested on: Staphylococcus aureus
Assay: Potentiation of oxacillin-induced antibacterial activity against Staphylococcus aureus MRSA252 assessed as oxacillin MIC at 20 uM (reference value: 256 ug/ml)
Type: functional
Conditions: not given

| SMILES | MIC [µg/mL] |
| --- | --- |
| COc1ccc(S(=O)(=O)N(CCO)c2ccccc2CN(C)C/C=C/c2ccc(Cl)cc2)cc1 | 128 |
| Cc1ccc(S(=O)(=O)N(CCO)c2ccccc2CN(C)C(=O)/C=C/c2ccc(C(F)(F)F)cc2)cc1 | 2 |
| Cc1ccc(S(=O)(=O)N(CCO)c2ccccc2CN(C/C=C/c2ccc(Cl)cc2)CC(C)C)cc1 | 128 |
| CCc1ccc(S(=O)(=O)N(CCO)c2ccccc2CN(C)C(=O)/C=C/c2ccc(C(F)(F)F)cc2)cc1 | 4 |
| CN(Cc1ccccc1N(CCO)S(=O)(=O)c1ccsc1)C(=O)/C=C/c1ccc(Cl)cc1 | ≥ 256 |
| CN(Cc1ccccc1N(CCO)S(=O)(=O)c1ccc([N+](=O)[O-])cc1)C(=O)/C=C/c1ccc(C(F)(F)F)cc1 | ≥ 256 |
| Cc1ccc(S(=O)(=O)N(CCO)c2ccccc2CN(C(=O)/C=C/c2ccc(C(F)(F)F)cc2)C(C)C)cc1 | ≥ 256 |
| CN(Cc1ccccc1N(CCO)S(=O)(=O)c1ccc(C#N)cc1)C(=O)/C=C/c1ccc(C(F)(F)F)cc1 | 32 |
| CN(Cc1ccccc1NS(=O)(=O)c1ccc(F)cc1)C(=O)/C=C/c1ccc(C(F)(F)F)cc1 | ≥ 256 |
| COc1ccc(/C=C/C(=O)N(C)Cc2ccccc2N(CCO)S(=O)(=O)c2ccc(C)cc2)cc1 | ≥ 256 |
| CC(C)c1ccc(S(=O)(=O)N(CCO)c2ccccc2CN(C)C(=O)/C=C/c2ccc(C(F)(F)F)cc2)cc1 | 32 |
| Cc1ccc(S(=O)(=O)N(CCO)c2ccccc2CN(C)C(=O)/C=C/c2ccc(Cl)cc2Cl)cc1 | ≥ 256 |
| CC(=O)Nc1ccc(/C=C/C(=O)N(C)Cc2ccccc2N(CCO)S(=O)(=O)c2ccc(C)cc2)cc1 | ≥ 256 |
| COc1ccc(S(=O)(=O)N(CCO)c2ccccc2CN(C/C=C/c2ccc(Cl)cc2)CC(C)C)cc1 | 128 |
| Cc1ccc(S(=O)(=O)N(CCO)c2ccccc2CN(C(=O)/C=C/c2ccc(C(F)(F)F)cc2)C2CC2)cc1 | ≥ 256 |
| CN(Cc1ccccc1N(CCO)S(=O)(=O)c1ccc(OC(F)(F)F)cc1)C(=O)/C=C/c1ccc(C(F)(F)F)cc1 | 32 |
| Cc1ccc(S(=O)(=O)N(CCO)c2ccccc2CN(C)C(=O)/C=C/c2ccc(F)cc2)cc1 | ≥ 256 |
| CN(Cc1ccccc1N(CCO)S(=O)(=O)c1ccc2c(c1)OCCO2)C(=O)/C=C/c1ccc(C(F)(F)F)cc1 | 64 |
| Cc1ccc(S(=O)(=O)N(CCO)c2ccccc2CN(C)C(=O)/C=C/c2ccc(Cl)cc2)cc1 | 2 |
| Cc1ccc(S(=O)(=O)N(CCO)c2ccccc2CN(C)C(=O)/C=C/c2ccc(Cl)c(Cl)c2)cc1 | 16 |
| CN(Cc1ccccc1N(CCO)S(=O)(=O)c1ccc(F)cc1)C(=O)/C=C/c1ccc(Cl)cc1 | 4 |
| CN(Cc1ccccc1N(CCO)S(=O)(=O)c1ccc(F)cc1)C(=O)/C=C/c1ccc(C(F)(F)F)cc1 | 2 |
| CN(Cc1ccccc1N(CCO)S(=O)(=O)c1cccs1)C(=O)/C=C/c1ccc(Cl)cc1 | 256 |
| CCN(Cc1ccccc1N(CCO)S(=O)(=O)c1ccc(C)cc1)C(=O)/C=C/c1ccc(C(F)(F)F)cc1 | ≥ 256 |
| Cc1ccc(S(=O)(=O)N(CCO)c2ccccc2CN(C)C(=O)/C=C/c2ccc(C(F)(F)F)cc2)cc1F | 4 |
| Cc1ccc(/C=C/C(=O)N(C)Cc2ccccc2N(CCO)S(=O)(=O)c2ccc(C)cc2)cc1 | 64 |
| CN(Cc1ccccc1N(CCO)S(=O)(=O)c1ccccc1)C(=O)/C=C/c1ccc(C(F)(F)F)cc1 | 4 |
| Cc1ccc(S(=O)(=O)N(CCO)c2ccccc2CNC(=O)/C=C/c2ccc(C(F)(F)F)cc2)cc1 | ≥ 256 |

Tested on: Staphylococcus aureus
Assay: Potentiation of oxacillin-induced antibacterial activity against Staphylococcus aureus NRS70 assessed as oxacillin MIC at 20 uM
Type: functional
Conditions: not given

| SMILES | MIC [µg/mL] |
| --- | --- |
| Cc1ccc(S(=O)(=O)N(CCO)c2ccccc2CN(C)C(=O)/C=C/c2ccc(C(F)(F)F)cc2)cc1 | 16 |
| CCc1ccc(S(=O)(=O)N(CCO)c2ccccc2CN(C)C(=O)/C=C/c2ccc(C(F)(F)F)cc2)cc1 | 16 |
| Cc1ccc(S(=O)(=O)N(CCO)c2ccccc2CN(C)C(=O)/C=C/c2ccc(Cl)cc2)cc1 | 8 |
| CN(Cc1ccccc1N(CCO)S(=O)(=O)c1ccc(F)cc1)C(=O)/C=C/c1ccc(Cl)cc1 | 8 |
| CN(Cc1ccccc1N(CCO)S(=O)(=O)c1ccc(F)cc1)C(=O)/C=C/c1ccc(C(F)(F)F)cc1 | 16 |
| Cc1ccc(S(=O)(=O)N(CCO)c2ccccc2CN(C)C(=O)/C=C/c2ccc(C(F)(F)F)cc2)cc1F | 16 |
| CN(Cc1ccccc1N(CCO)S(=O)(=O)c1ccccc1)C(=O)/C=C/c1ccc(C(F)(F)F)cc1 | 16 |

Tested on: Staphylococcus aureus
Assay: Growth inhibition of Staphylococcus aureus MRSA252
Type: organism-based
Conditions: in vitro
How it was run: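 Compound alone was two-fold serially diluted in cation-adjusted Mueller-Hinton II broth containing 2.4% DMSO. Bacteria were inoculated at 5 × 10⁵ CFU mL⁻¹ and incubated at 36 °C for 16–20 h. The MIC was read in triplicate.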

| SMILES | growth inhibition (GI) |
| --- | --- |
| COc1ccc(S(=O)(=O)N(CCO)c2ccccc2CN(C)C/C=C/c2ccc(Cl)cc2)cc1 | Non-Toxic |
| Cc1ccc(S(=O)(=O)N(CCO)c2ccccc2CN(C)C(=O)/C=C/c2ccc(C(F)(F)F)cc2)cc1 | Non-Toxic |
| Cc1ccc(S(=O)(=O)N(CCO)c2ccccc2CN(C/C=C/c2ccc(Cl)cc2)CC(C)C)cc1 | Non-Toxic |
| CCc1ccc(S(=O)(=O)N(CCO)c2ccccc2CN(C)C(=O)/C=C/c2ccc(C(F)(F)F)cc2)cc1 | Non-Toxic |
| CN(Cc1ccccc1N(CCO)S(=O)(=O)c1ccsc1)C(=O)/C=C/c1ccc(Cl)cc1 | Non-Toxic |
| CN(Cc1ccccc1N(CCO)S(=O)(=O)c1ccc([N+](=O)[O-])cc1)C(=O)/C=C/c1ccc(C(F)(F)F)cc1 | Non-Toxic |
| Cc1ccc(S(=O)(=O)N(CCO)c2ccccc2CN(C(=O)/C=C/c2ccc(C(F)(F)F)cc2)C(C)C)cc1 | Non-Toxic |
| CN(Cc1ccccc1N(CCO)S(=O)(=O)c1ccc(C#N)cc1)C(=O)/C=C/c1ccc(C(F)(F)F)cc1 | Non-Toxic |
| CN(Cc1ccccc1NS(=O)(=O)c1ccc(F)cc1)C(=O)/C=C/c1ccc(C(F)(F)F)cc1 | Non-Toxic |
| COc1ccc(/C=C/C(=O)N(C)Cc2ccccc2N(CCO)S(=O)(=O)c2ccc(C)cc2)cc1 | Non-Toxic |
| CC(C)c1ccc(S(=O)(=O)N(CCO)c2ccccc2CN(C)C(=O)/C=C/c2ccc(C(F)(F)F)cc2)cc1 | Non-Toxic |
| Cc1ccc(S(=O)(=O)N(CCO)c2ccccc2CN(C)C(=O)/C=C/c2ccc(Cl)cc2Cl)cc1 | Non-Toxic |
| CC(=O)Nc1ccc(/C=C/C(=O)N(C)Cc2ccccc2N(CCO)S(=O)(=O)c2ccc(C)cc2)cc1 | Non-Toxic |
| COc1ccc(S(=O)(=O)N(CCO)c2ccccc2CN(C/C=C/c2ccc(Cl)cc2)CC(C)C)cc1 | Non-Toxic |
| Cc1ccc(S(=O)(=O)N(CCO)c2ccccc2CN(C(=O)/C=C/c2ccc(C(F)(F)F)cc2)C2CC2)cc1 | Non-Toxic |
| CN(Cc1ccccc1N(CCO)S(=O)(=O)c1ccc(OC(F)(F)F)cc1)C(=O)/C=C/c1ccc(C(F)(F)F)cc1 | Non-Toxic |
| Cc1ccc(S(=O)(=O)N(CCO)c2ccccc2CN(C)C(=O)/C=C/c2ccc(F)cc2)cc1 | Non-Toxic |
| CN(Cc1ccccc1N(CCO)S(=O)(=O)c1ccc2c(c1)OCCO2)C(=O)/C=C/c1ccc(C(F)(F)F)cc1 | Non-Toxic |
| Cc1ccc(S(=O)(=O)N(CCO)c2ccccc2CN(C)C(=O)/C=C/c2ccc(Cl)cc2)cc1 | Non-Toxic |
| Cc1ccc(S(=O)(=O)N(CCO)c2ccccc2CN(C)C(=O)/C=C/c2ccc(Cl)c(Cl)c2)cc1 | Non-Toxic |
| CN(Cc1ccccc1N(CCO)S(=O)(=O)c1ccc(F)cc1)C(=O)/C=C/c1ccc(Cl)cc1 | Non-Toxic |
| CN(Cc1ccccc1N(CCO)S(=O)(=O)c1ccc(F)cc1)C(=O)/C=C/c1ccc(C(F)(F)F)cc1 | Non-Toxic |
| CN(Cc1ccccc1N(CCO)S(=O)(=O)c1cccs1)C(=O)/C=C/c1ccc(Cl)cc1 | Non-Toxic |
| CCN(Cc1ccccc1N(CCO)S(=O)(=O)c1ccc(C)cc1)C(=O)/C=C/c1ccc(C(F)(F)F)cc1 | Non-Toxic |
| Cc1ccc(S(=O)(=O)N(CCO)c2ccccc2CN(C)C(=O)/C=C/c2ccc(C(F)(F)F)cc2)cc1F | Non-Toxic |
| Cc1ccc(/C=C/C(=O)N(C)Cc2ccccc2N(CCO)S(=O)(=O)c2ccc(C)cc2)cc1 | Non-Toxic |
| CN(Cc1ccccc1N(CCO)S(=O)(=O)c1ccccc1)C(=O)/C=C/c1ccc(C(F)(F)F)cc1 | Non-Toxic |
| Cc1ccc(S(=O)(=O)N(CCO)c2ccccc2CNC(=O)/C=C/c2ccc(C(F)(F)F)cc2)cc1 | Non-Toxic |

Tested on: Staphylococcus aureus
Assay: Potentiation of oxacillin-induced antibacterial activity against Staphylococcus aureus MRSA252 assessed as fold reduction in oxacillin MIC at 20 uM relative to oxacillin alone
Type: functional
Conditions: not given

| SMILES | fold change (FC) |
| --- | --- |
| Cc1ccc(S(=O)(=O)N(CCO)c2ccccc2CN(C)C(=O)/C=C/c2ccc(C(F)(F)F)cc2)cc1 | 128 |
| CCc1ccc(S(=O)(=O)N(CCO)c2ccccc2CN(C)C(=O)/C=C/c2ccc(C(F)(F)F)cc2)cc1 | 64 |
| Cc1ccc(S(=O)(=O)N(CCO)c2ccccc2CN(C)C(=O)/C=C/c2ccc(Cl)cc2)cc1 | 128 |
| CN(Cc1ccccc1N(CCO)S(=O)(=O)c1ccc(F)cc1)C(=O)/C=C/c1ccc(Cl)cc1 | 64 |
| CN(Cc1ccccc1N(CCO)S(=O)(=O)c1ccc(F)cc1)C(=O)/C=C/c1ccc(C(F)(F)F)cc1 | 128 |
| Cc1ccc(S(=O)(=O)N(CCO)c2ccccc2CN(C)C(=O)/C=C/c2ccc(C(F)(F)F)cc2)cc1F | 64 |
| CN(Cc1ccccc1N(CCO)S(=O)(=O)c1ccccc1)C(=O)/C=C/c1ccc(C(F)(F)F)cc1 | 64 |

Tested on: Staphylococcus aureus
Assay: Potentiation of oxacillin-induced antibacterial activity against methicillin/oxacillin/tetracycline-resistant Staphylococcus aureus NRS100 assessed as oxacillin MIC at 20 uM
Type: functional
Conditions: not given
How it was run: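 Oxacillin MIC measured with the synthetic potentiator held at a fixed 20 μM. Two-fold serial dilution in cation-adjusted Mueller-Hinton II broth containing 2.4% DMSO. Inoculum 5 × 10⁵ CFU mL⁻¹, incubated at 36 °C for 16–20 h. Run in triplicate.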

| SMILES | MIC [µg/mL] |
| --- | --- |
| Cc1ccc(S(=O)(=O)N(CCO)c2ccccc2CN(C)C(=O)/C=C/c2ccc(C(F)(F)F)cc2)cc1 | 4 |
| CCc1ccc(S(=O)(=O)N(CCO)c2ccccc2CN(C)C(=O)/C=C/c2ccc(C(F)(F)F)cc2)cc1 | 16 |
| Cc1ccc(S(=O)(=O)N(CCO)c2ccccc2CN(C)C(=O)/C=C/c2ccc(Cl)cc2)cc1 | 2 |
| CN(Cc1ccccc1N(CCO)S(=O)(=O)c1ccc(F)cc1)C(=O)/C=C/c1ccc(Cl)cc1 | 1 |
| CN(Cc1ccccc1N(CCO)S(=O)(=O)c1ccc(F)cc1)C(=O)/C=C/c1ccc(C(F)(F)F)cc1 | 2 |
| Cc1ccc(S(=O)(=O)N(CCO)c2ccccc2CN(C)C(=O)/C=C/c2ccc(C(F)(F)F)cc2)cc1F | 2 |
| CN(Cc1ccccc1N(CCO)S(=O)(=O)c1ccccc1)C(=O)/C=C/c1ccc(C(F)(F)F)cc1 | 2 |

Tested on: Staphylococcus aureus
Assay: Potentiation of oxacillin-induced antibacterial activity against Staphylococcus aureus NRS386 assessed as oxacillin MIC at 20 uM
Type: functional
Conditions: USA700 NRS386

| SMILES | MIC [µg/mL] |
| --- | --- |
| Cc1ccc(S(=O)(=O)N(CCO)c2ccccc2CN(C)C(=O)/C=C/c2ccc(C(F)(F)F)cc2)cc1 | 4 |
| CCc1ccc(S(=O)(=O)N(CCO)c2ccccc2CN(C)C(=O)/C=C/c2ccc(C(F)(F)F)cc2)cc1 | 8 |
| Cc1ccc(S(=O)(=O)N(CCO)c2ccccc2CN(C)C(=O)/C=C/c2ccc(Cl)cc2)cc1 | 4 |
| CN(Cc1ccccc1N(CCO)S(=O)(=O)c1ccc(F)cc1)C(=O)/C=C/c1ccc(Cl)cc1 | 1 |
| CN(Cc1ccccc1N(CCO)S(=O)(=O)c1ccc(F)cc1)C(=O)/C=C/c1ccc(C(F)(F)F)cc1 | 8 |
| Cc1ccc(S(=O)(=O)N(CCO)c2ccccc2CN(C)C(=O)/C=C/c2ccc(C(F)(F)F)cc2)cc1F | 8 |
| CN(Cc1ccccc1N(CCO)S(=O)(=O)c1ccccc1)C(=O)/C=C/c1ccc(C(F)(F)F)cc1 | 2 |
